Results as given in ChEMBL document CHEMBL1132425, “Synthesis and antiviral activity of ethidium-arginine conjugates directed against the TAR RNA of HIV-1” (J Med Chem, 1999).

Experiments:
CEM-SS [1] = assay: Anti-HIV-1 activity against CEM-SS cell lines; assay type: functional, cell-based; conditions: Homo sapiens
Procedure, shortened: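 HIV-1 LAI (grown in CEM-SS) infecting CEM-SS cells kept in RPMI + 10% heat-treated FCS; 30-min adsorption, unbound virus washed off, then 5 days culture with graded compound concentrations. Virus output read as reverse transcriptase activity in supernatant. Triplicate per concentration, experiment run twice; IC50 from median-effect plot of dose-effect data.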

CEM-SS [2] = assay: Cytotoxicity towards uninfected CEM-SS cell lines; assay type: functional; conditions: Homo sapiens
Procedure, shortened: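 Uninfected CEM-SS cells exposed 5 days to varied compound concentrations; viability by MTT colorimetric test. CC50 is the concentration halving OD540, from median-effect dose analysis. Triplicate per concentration, experiment repeated twice.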

MT4 [3] = assay: (§1) Cytotoxicity towards uninfected MT-4 cell lines; assay type: functional; conditions: Homo sapiens
Procedure, shortened: (§2)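 Uninfected MT4 cells with graded compound levels; viability by MTT reduction to formazan. Triplicate per concentration, experiment run twice.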

MT4 [4] = assay: (§3) Anti-HIV-1 activity against MT-4 cell lines; assay type: functional, cell-based; conditions: Homo sapiens
Procedure, shortened: (§4)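 MT4 cells (RPMI + 10% heat-treated FCS) infected with HIV-1; protection from virus-induced cytopathicity read by MTT reduction to formazan by mitochondrial dehydrogenases. Triplicate per concentration, experiment repeated twice. Where inhibition stayed under 50%, the measured percentage is reported in parentheses.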

PBMC [5] = assay: Cytotoxicity towards uninfected PBMC cell lines; assay type: functional; conditions: Homo sapiens
Procedure, shortened: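 Uninfected PBMC incubated 7 days with compound; viability by colorimetric MTT assay. Triplicate per concentration, experiment repeated twice.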

PBMC [6] = assay: (§5) Anti-HIV-1 activity against PBMC cell lines; assay type: functional, cell-based; conditions: Homo sapiens
Procedure, shortened: (§6)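 Infected PBMC grown 7 days with graded compound concentrations after virus incubation; HIV-1 production measured as reverse transcriptase activity in culture supernatant. Triplicate per concentration, whole experiment done twice.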

PBMC [7] = assay: as §5; assay type: functional, Homo sapiens; procedure, shortened: as §6
MT4 [8] = assay: as §3; assay type: functional; conditions: Homo sapiens; procedure, shortened: as §4
MT4 [9] = assay: as §1; assay type: functional, Homo sapiens; procedure, shortened: as §2

Row | Structure (SMILES) | IC50 (CEM-SS [1]) | CC50 (CEM-SS [2]) | CC50 (MT4 [3]) | IC50 (MT4 [4]) | CC50 (PBMC [5]) | IC50 (PBMC [6]) | Inhibition (PBMC [7]) | CC50 (MT4 [8]) | Inhibition (MT4 [9])
1 | C[n+]1c(-c2cccc(C(=O)O)c2)c2cc(N)ccc2c2ccc(N)cc21 | 95 µM | > 100 µM | 42 µM | > 100 µM | 44 µM | 20 µM | – | – | –
2 | C[n+]1c(-c2cccc(C(=O)NCCCCCC(=O)NC(CCCN=C(N)N)C(=O)O)c2)c2cc(N)ccc2c2ccc(N)cc21.[Cl-] (centres undefined) | > 100 µM | > 100 µM | 59 µM | > 100 µM | > 100 µM | > 100 µM | 40% | – | –
3 | COC(=O)C(CCCN=C(N)N)NC(=O)CCCCCNC(=O)c1cccc(-c2c3cc(N)ccc3c3ccc(N)cc3[n+]2C)c1 (centres undefined) | > 100 µM | > 100 µM | 60 µM | > 100 µM | > 100 µM | 89 µM | – | – | –
4 | COC(=O)C(CCCN=C(N)N)NC(=O)CCNC(=O)c1cccc(-c2c3cc(N)ccc3c3ccc(N)cc3[n+]2C)c1 (centres undefined) | 83 µM | 85 µM | 21 µM | > 100 µM | 47 µM | 78 µM | – | – | –
5 | C[n+]1c(-c2cccc(C(=O)NCCC(=O)NC(CCCN=C(N)N)C(=O)O)c2)c2cc(N)ccc2c2ccc(N)cc21 (centres undefined) | > 100 µM | > 100 µM | 47 µM | > 100 µM | > 100 µM | 73 µM | – | – | –
6 | COC(=O)C(CCCN=C(N)N)NC(=O)CCNC(=O)CCCCCNC(=O)c1cccc(-c2c3cc(N)ccc3c3ccc(N)cc3[n+]2C)c1.[Cl-] (centres undefined) | 4.6 µM | > 100 µM | – | > 100 µM | > 100 µM | 8.7 µM | – | > 100 µM | 45%
7 | C[n+]1c(-c2cccc(C(=O)NCCCCCC(=O)NCCC(=O)NC(CCCN=C(N)N)C(=O)O)c2)c2cc(N)ccc2c2ccc(N)cc21 (centres undefined) | 2.4 µM | > 100 µM | > 100 µM | 11 µM | > 100 µM | 2.5 µM | – | – | –
